Results taken from ChEMBL document CHEMBL2331242, “Amberlite IR-120H catalyzed MCR: design, synthesis and crystal structure analysis of 1,8-dioxodecahydroacridines as potential inhibitors of sirtuins” (Bioorg Med Chem Lett, 2013).

Target: NAD-dependent histone deacetylase SIR2 (Saccharomyces cerevisiae S288c) (UniProt P06700)
Assay: Inhibition of yeast TEL::-URA3 Sir2 assessed as growth inhibition of yeast at 50 uM after 24 to 48 hrs
In short: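 Yeast cell-based reporter silencing screen for Sir2, the yeast homologue of SIRT1. Strain TEL::URA3 (MATα ura3-52 lys2-801 ade2-101 trpΔ63 his3Δ200 leu2-Δ1 TEL adh4::URA3) carries URA3 inserted at a telomeric locus, where Sir2 silences it. Inhibition was scored as inhibition of growth of this strain in the presence of 5-fluoroorotic acid. Compounds were tested at 50 µM, with splitomicin as the reference inhibitor.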

NAD-dependent histone deacetylase SIR2 (Saccharomyces cerevisiae S288c), sequence (P06700 whole entry): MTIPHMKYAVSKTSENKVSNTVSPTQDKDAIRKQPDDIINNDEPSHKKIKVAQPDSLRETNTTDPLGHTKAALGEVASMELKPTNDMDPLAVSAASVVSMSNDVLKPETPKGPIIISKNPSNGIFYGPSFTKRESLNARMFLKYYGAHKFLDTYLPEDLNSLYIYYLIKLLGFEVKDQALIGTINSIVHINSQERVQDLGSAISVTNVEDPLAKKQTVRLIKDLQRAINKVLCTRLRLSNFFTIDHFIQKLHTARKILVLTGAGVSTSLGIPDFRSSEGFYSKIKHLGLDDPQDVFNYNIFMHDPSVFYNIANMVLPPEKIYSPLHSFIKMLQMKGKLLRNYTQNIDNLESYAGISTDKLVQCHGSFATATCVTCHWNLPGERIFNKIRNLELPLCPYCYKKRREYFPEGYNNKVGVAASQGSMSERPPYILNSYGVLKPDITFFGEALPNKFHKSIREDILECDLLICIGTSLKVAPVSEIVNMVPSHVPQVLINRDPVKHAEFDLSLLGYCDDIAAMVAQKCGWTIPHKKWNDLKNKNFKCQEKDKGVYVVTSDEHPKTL

Structure (SMILES)	inhibition
CC1(C)CC(=O)C2=C(C1)N(c1ccc(I)cc1)C1=C(C(=O)CC(C)(C)C1)C2c1cccc([N+](=O)[O-])c1	35.2%
CC1(C)CC(=O)C2=C(C1)N(c1ccc(F)cc1)C1=C(C(=O)CC(C)(C)C1)C2c1cccc(O)c1	33.5%
CC(=O)c1ccc(N2C3=C(C(=O)CC(C)(C)C3)C(c3cccc(O)c3)C3=C2CC(C)(C)CC3=O)cc1	12.8%
CC1(C)CC(=O)C2=C(C1)N(c1ccc(I)cc1)C1=C(C(=O)CC(C)(C)C1)C2c1cccs1	13%
Cc1ccc(N2C3=C(C(=O)CC(C)(C)C3)C(c3cccc(O)c3)C3=C2CC(C)(C)CC3=O)cc1	30.2%
CCOC(=O)c1c(N2C3=C(C(=O)CC(C)(C)C3)C(c3cccs3)C3=C2CC(C)(C)CC3=O)sc2c1CCCC2	16.2%
CC1(C)CC(=O)C2=C(C1)N(c1ccc(I)cc1)C1=C(C(=O)CC(C)(C)C1)C2c1cccc(O)c1	41.1%
CC1(C)CC(=O)C2=C(C1)N(c1ccccc1)C1=C(C(=O)CC(C)(C)C1)C2c1ccccc1O	15.6%
CC1(C)CC(=O)C2=C(C1)N(c1ccc(Br)cc1)C1=C(C(=O)CC(C)(C)C1)C2c1ccc2ccccc2c1	10.6%
CC1(C)CC(=O)C2=C(C1)N(c1ccc(C#N)cc1)C1=C(C(=O)CC(C)(C)C1)C2c1cccc(O)c1	17.9%
CC1(C)CC(=O)C2=C(C1)N(c1ccc(F)cc1)C1=C(C(=O)CC(C)(C)C1)C2c1cccc(F)c1	28.4%
CC1(C)CC(=O)C2=C(C1)N(c1ccc(Br)cc1)C1=C(C(=O)CC(C)(C)C1)C2c1cccc(O)c1	32.5%
CC1(C)CC(=O)C2=C(C1)N(c1ccc(C(F)(F)F)cc1)C1=C(C(=O)CC(C)(C)C1)C2c1cccc(O)c1	28.5%
CC1(C)CC(=O)C2=C(C1)N(c1ccccc1I)C1=C(C(=O)CC(C)(C)C1)C2c1cccc(O)c1	23.7%
CC1(C)CC(=O)C2=C(C1)N(c1ccc(Cl)cc1)C1=C(C(=O)CC(C)(C)C1)C2c1cccc([N+](=O)[O-])c1	29.2%
